We go through 1 compound from ChEMBL document CHEMBL5038583, “Highly Potent and Selective Butyrylcholinesterase Inhibitors for Cognitive Improvement and Neuroprotection” (J Med Chem, 2021).

The source made the active and inactive calls. The rule behind the calls is not given here.

Series [1] can be described thus: Cmax in overnight fasted Sprague-Dawley rat at 10 mg/kg, iv measured upto 1440 mins by LC/MS/MS analysis. The series is classed as ADME, organism-based. Details: route intravenous, dose 10 mg/kg, time <=1440. The conditions noted are these: in vivo, 24 h. A digest of the protocol:
(§1)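 Male SD rats (180−220 g), n = 8 per route, fasted overnight with water available. Single 10 mg/kg dose p.o. or i.v. in DMSO/PEG400/saline (10:80:10). Retro-orbital blood taken into heparinized tubes at 1–1440 min. Plasma precipitated with methanol containing theophylline internal standard, then LC/MS/MS against a blank-plasma standard curve. Parameters from noncompartmental extravascular analysis; mean ± SD.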

Series [2] is described as follows: Oral bioavailability in overnight fasted Sprague-Dawley rat at 10 mg/kg measured upto 1440 mins by LC/MS/MS analysis. The series is classed as ADME, organism-based. Conditions: in vivo. Summed up: as §1
The subject of series [3] is Mus musculus. The series can be described thus: Anti-alzheimer activity in amyloid beta(1 to 42)-induced ICR mouse model of cognitive impairment assessed as enhanced alternation performance by measuring total number of arm entries at 15 mg/kg, ig administered at days 2 to 14 and measured on day 15 by Y-maze test. Format: functional. Summed up: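 Oligomerized Aβ1-42 (10 μg per mouse, icv) given on day 1; saline icv for sham. Dosing 15 mg/kg ig on days 2−14 (donepezil as positive control), n = 8. Spontaneous alternation read on day 15 in a three-arm grey PVC Y maze, arms at 120°. Mean SD.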

A short description of series [4]: AUC (0 to infinity) in overnight fasted Sprague-Dawley rat at 10 mg/kg, po measured upto 1440 mins by LC/MS/MS analysis. Details: route oral, dose 10 mg/kg, time <=1440. The series is classed as ADME, organism-based. The conditions noted are these: in vivo. Summed up:
as §1

A further series deals with Cholinesterase (Homo sapiens, UniProt P06276). In words: Inhibition of human serum BChE using butyrylthiocholine iodide as substrate preincubated for 20 mins followed by substrate addition and measured after 2 mins by DTNB-reagent based Ellman's method. A digest of the protocol:
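hBChE at 0.015 units/mL with DTNB in phosphate buffer pH 8.0, preincubated 20 min at room temperature with at least six concentrations (10⁻⁴−10⁻⁹). Butyrylthiocholine iodide (0.075 M solution) added; A412 read after 2 min at 25 °C. IC50 from % activity vs log concentration; triplicates in at least three runs.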

Series [5] in a line: MRT (0 to infinity) in overnight fasted Sprague-Dawley rat at 10 mg/kg, po measured upto 1440 mins by LC/MS/MS analysis. The series is classed as ADME, organism-based. Conditions: in vivo. A digest of the protocol:
as §1

The subject of a further series is PC-12. In words: Cytotoxicity against rat PC-12 cells assessed as reduction in cell viability incubated for 24 hrs by MTT assay. Format: functional, cell-based. Conditions: PC-12, 24 h. Summed up:
(§2)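 Cells seeded at 1 × 10⁴/well in DMEM with 10% FBS and left overnight, then given compound (DMSO stock diluted in DMEM) for 24 h at 37 °C. MTT added for 4 h, formazan dissolved in DMSO, absorbance read at 492 nm. Viability taken as OD treated/OD DMEM × 100%; IC50 from three independent experiments, mean SD.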

Series [6] concerns SH-SY5Y. In words: Cytotoxicity against human SH-SY5Y cells assessed as survival rate at 100 uM incubated for 24 hrs by MTT assay. Format: functional. Summed up:
as §2

Series [7] in a line: Tmax in overnight fasted Sprague-Dawley rat at 10 mg/kg, iv measured upto 1440 mins by LC/MS/MS analysis. The conditions noted are these: in vivo. Format: ADME, organism-based. A digest of the protocol:
as §1

Series [8] is described as follows: AUC (0 to t) in ICR mouse brain at 10 mg/kg, po measured upto 240 mins. The series is classed as ADME, organism-based. Also on record: route oral, dose 10 mg/kg, time <=240. Summed up: (§3)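 ICR mice given 10 mg/kg orally in 5% DMSO/40% PEG400/55% saline (1 mg/mL). Blood (retro-orbital) and brain collected at 30, 60, 120 and 240 min. Brain homogenized in 2 volumes PBS, extracted with ethyl acetate, dried and reconstituted in mobile phase. Plasma processed as in the rat study; LC/MS/MS. Brain/plasma ratios from exposures, AUC(B) vs AUC(P).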

A short description of series [9]: Acute toxicity in ICR mouse assessed as animal death at […]. Conditions: in vivo, po, 1000 mg/kg, 336 h.
Series [10] is described as follows: AUC (0 to t) in overnight fasted Sprague-Dawley rat at 10 mg/kg, po measured upto 1440 mins by LC/MS/MS analysis. Format: ADME, organism-based. Also on record: route oral, dose 10 mg/kg, time <=1440. The conditions noted are these: in vivo. Summed up:
as §1

For series [11], the system named is SH-SY5Y. The series can be described thus: Neuroprotective activity against glutamate-induced cytotoxicity in human SH-SY5Y cells at 10 uM pretreated for 2 hrs followed by glutamate stimulation and measured after 24 hrs by MTT assay. The series is classed as functional, cell-based. Conditions: time 26.0 hrs. A digest of the protocol:
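SH-SY5Y cells seeded at 5000 per well and grown 24 h. Pretreated 2 h with compound (2.5 or 10 μM, diluted in DMEM from 10⁻¹ M DMSO stock), then H₂O₂ 200 μM, glutamate 20 mM or aggregated Aβ1-42 15 μM for 24 h. MTT added for 4 h, formazan dissolved in DMSO, absorbance read at 492 nm. Viability relative to untreated control; mean ± SEM, n = 3.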
(Formazan colour is commonly taken as a measure of viable cells.)

The subject of a further series is L02. In words: Cytotoxicity against human L02 cells assessed as survival rate at 100 uM incubated for 24 hrs by MTT assay. Format: functional. A digest of the protocol: as §2
The subject of series [12] is Mus musculus. In words: Anti-alzheimer activity in amyloid beta(1 to 42)-induced ICR mouse model of cognitive impairment assessed as reduction in escape latency time at 15 mg/kg, ig administered at days 2 to 14 by Morris water maze test. Format: functional. A digest of the protocol: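 Mouse model by icv oligomerized Aβ1-42 (10 μg/mouse, aggregated 24 h at 37 °C in saline) on day 1; 15 mg/kg ig on days 2−14, n = 8. Morris water maze training on days 9−13, probe trial day 14, escape latency and track recorded. Mean SD.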

The next series relates to BV-2. In words: Cytotoxicity against mouse BV-2 cells assessed as survival rate at 100 uM incubated for 24 hrs by MTT assay. Format: functional. A digest of the protocol: as §2
Series [13] can be described thus: Ratio of AUC in brain to plasma of ICR mouse at 10 mg/kg, po measured upto 240 mins. Format: ADME, organism-based. Conditions: read-out: Ratio AUC. A digest of the protocol:
as §3

The nature of series [14]: MRT (0 to infinity) in overnight fasted Sprague-Dawley rat at 10 mg/kg, iv measured upto 1440 mins by LC/MS/MS analysis. Conditions: in vivo. The series is classed as ADME, organism-based. A digest of the protocol: as §1
A short description of series [15]: Effective permeability of the compound in pH 7.4 PBS/EtOH (70:30) at 100 ug/ml incubated for 18 hrs by PAMPA-BBB assay. The series is classed as ADME. Conditions: dose 100 µg/ml, read-out: Peff. Summed up:
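PAMPA-BBB with porcine brain lipid in dodecane (20 mg/mL) on PVDF filter. Donor holds compound at 100 μg/mL final (from 5 mg/mL DMSO stock) in PBS pH 7.4/EtOH 70:30; acceptor holds the same buffer. Incubated 18 h at 25 °C; donor and acceptor concentrations by UV at five wavelengths. Four wells, at least three runs, nine permeability standards; mean ± SD.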
In general terms: PAMPA measures passive passage across an artificial lipid membrane.

Series [16] is described as follows: Metabolic stability in human liver microsomes assessed as intrinsic clearance at 1 uM measured upto 45 mins in presence of NADPH by LC/MS/MS analysis. The series is classed as ADME, Microsome. The conditions noted are these: read-out: CLH. Summed up:
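Human liver microsomes 0.5 mg/mL, compound 1 μM final, NADPH 2 mM, at 37 °C. Reactions stopped at 0, 5, 15, 30 and 45 min with acetonitrile containing imipramine internal standard. LC/MS/MS quantitation relative to 0 min; initial rates used for t1/2 and intrinsic clearance; ketanserin as assay control. Mean of two independent experiments.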
(Liver microsomes are a subcellular fraction often used to study metabolism.)

The nature of series [17]: Tmax in overnight fasted Sprague-Dawley rat at 10 mg/kg, po measured upto 1440 mins by LC/MS/MS analysis. The series is classed as ADME, organism-based. The conditions noted are these: in vivo, 24 h. A digest of the protocol:
as §1

Sequence of Cholinesterase (P06276 whole entry): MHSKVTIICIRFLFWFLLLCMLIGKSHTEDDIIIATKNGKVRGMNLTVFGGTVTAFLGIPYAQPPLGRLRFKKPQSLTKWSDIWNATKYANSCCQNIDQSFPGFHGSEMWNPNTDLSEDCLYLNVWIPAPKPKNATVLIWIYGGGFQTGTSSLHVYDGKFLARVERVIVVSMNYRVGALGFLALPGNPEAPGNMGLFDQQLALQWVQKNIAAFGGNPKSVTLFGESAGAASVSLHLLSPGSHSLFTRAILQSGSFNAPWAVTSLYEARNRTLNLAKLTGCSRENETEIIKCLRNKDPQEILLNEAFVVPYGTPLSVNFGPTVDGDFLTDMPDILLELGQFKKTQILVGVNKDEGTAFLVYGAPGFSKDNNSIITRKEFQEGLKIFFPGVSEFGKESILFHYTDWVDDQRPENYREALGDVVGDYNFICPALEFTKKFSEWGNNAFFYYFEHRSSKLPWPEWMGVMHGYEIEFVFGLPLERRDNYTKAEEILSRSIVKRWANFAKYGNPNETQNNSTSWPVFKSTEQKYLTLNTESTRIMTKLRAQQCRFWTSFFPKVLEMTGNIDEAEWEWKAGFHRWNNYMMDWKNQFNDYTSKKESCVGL

Turning to `Nc1nonc1-c1nc2ccccc2n1CC(=O)Nc1cnc2ccccc2c1`, in series [1], the peak concentration (Cmax) (commonly the maximum level reached in the sampled fluid or tissue) was found to be 488.33 ng/mL. Further, the bioavailability (usually dose-corrected exposure relative to a reference, in per cent) in series [2] was 73.4%. For the same compound, the result with Mus musculus [3] and with SH-SY5Y [11] was Active. Moreover, the AUC(0-inf) (as a rule, total exposure, with the tail of the curve extrapolated) in [4] is 662 ng·h/mL. Further, the IC50 – broadly, the point on the concentration scale where inhibition reaches its midpoint – was 0.016 µM on Cholinesterase and 33.5 µM with PC-12. Besides, the MRT inf (commonly the average time that molecules of a dose stay in the body) came to 11.6 h in series [5] and 14.1 h in series [14]. Moreover, the Activity was 62.19% with SH-SY5Y [6], “Non-Toxic” in series [9], 70.64% with L02 and 69.72% with BV-2. In addition, the time to peak (Tmax) (as a rule, the time at which the peak concentration occurs) in series [7] came to 1.02 min; in series [17] it was 9.5 h. Also, the AUC(0-t) – broadly, the area under the concentration-time curve up to a stated or last time point – at 4 h in [8] worked out at 34.1 ng·h/mL. Also, the area under the curve AUC(0-t) at 24 h in series [10] is 628 ng·h/mL. Also, the Time with Mus musculus [12] stood at 13.83 s. Moreover, the Kp at 4 h in [13] was 0.36. Moreover, the Papp at 18 h, 100 ug/ml in series [15] stood at 4.45 ×10⁻⁶ cm/s. In series [16], the CLint scaled at 1 µM amounted to 10.9 mL/min/kg.
